Measurements taken from paper PMC3404467 (Journal of Medicinal Chemistry, 2012).

Assays:
hNPFF1R [1] = molecular target: T1, hNPFF1R (Homo sapiens, UniProt Q9GZQ6); test: IP accumulation assay, wt hNPFF1R in COS-7 cells with chimeric G-protein; assay type: cell-based; conditions: for functional behaviour at NPFF1R: IP accumulation assays; for functional behaviour at NPFF1R / IP accumulation at NPFF1R: wt NPFF1R; for x-fold: wt hNPFF1R, EC50(compound)/EC50(endogenous ligand NPVF at wt); for IP accumulation at NPFF1R: at 10 μM
COS-7 cells = test: Resazurin-based cell viability assay; design: species or system African Green Monkey; conditions: 2 h incubation, at high compound concentrations
How it was run: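 COS-7 cells seeded 30,000/well, grown to subconfluency, exposed 2 h to varying concentrations in DMEM (4.5 g/L glucose, L-glutamine, 10% heat-inactivated FCS). Controls were 70% EtOH for 10 min and FCS medium. Cells were washed twice in serum-free medium, then given 10% resazurin in serum-free medium for 2 h at 37°C. Resorufin fluorescence was read at ex 550/em 595 nm. Two independent experiments, triplicates; IC50 derived.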

human NPFF2 receptor = human NPFF2 receptor (Homo sapiens, UniProt Q9Y5X5); test: IP accumulation assay, wt hNPFF2R in COS-7 cells with chimeric G-protein; assay type: cell-based; conditions: for functional behaviour at NPFF2R: IP accumulation assays, wt NPFF2R; for x-fold: wt hNPFF2R, EC50(compound)/EC50(NPFF at wt)
Y^7.35A_hNPFF2R = Y^7.35A_hNPFF2R (Homo sapiens, UniProt Q9Y5X5, Y417A); test: IP accumulation assay, Y^7.35A mutant of hNPFF2R; assay type: cell-based; conditions: Y^7.35A hNPFF2R; ratio to EC50 of NPFF at wt
Y^5.38A hNPFF2 receptor = Y^5.38A hNPFF2 receptor (Homo sapiens, UniProt Q9Y5X5, Y321A); test: IP accumulation assay, Y^5.38A mutant of hNPFF2R; assay type: cell-based; conditions: Y^5.38A hNPFF2R; ratio to EC50 of NPFF at wt
hNPFF1R [2] = molecular target: T1, hNPFF1R; test: Antagonism: NPVF concentration-response curves; assay type: cell-based; conditions: against NPVF
[3] = rats, spinal nerve ligation; cited from earlier work
D^6.59A_hNPFF2R = D^6.59A_hNPFF2R (Homo sapiens, UniProt Q9Y5X5, D400A); test: IP accumulation assay, D^6.59A mutant of hNPFF2R; assay type: cell-based; conditions: D^6.59A hNPFF2R; ratio to EC50 of NPFF at wt
Y^7.33A_hNPFF2R = Y^7.33A_hNPFF2R (Homo sapiens, UniProt Q9Y5X5, Y415A); test: IP accumulation assay, Y^7.33A mutant of hNPFF2R; assay type: cell-based; conditions: Y^7.33A hNPFF2R; ratio to EC50 of NPFF at wt
hNPFF2R = conditions: cited from earlier work
hNPFF1R [4] = molecular target: T1, hNPFF1R; conditions: CHO-hNPFF1R cells, up to 10 μM; cited from earlier work

Sequence of Y^7.35A_hNPFF2R (Q9Y5X5 whole entry Y417A): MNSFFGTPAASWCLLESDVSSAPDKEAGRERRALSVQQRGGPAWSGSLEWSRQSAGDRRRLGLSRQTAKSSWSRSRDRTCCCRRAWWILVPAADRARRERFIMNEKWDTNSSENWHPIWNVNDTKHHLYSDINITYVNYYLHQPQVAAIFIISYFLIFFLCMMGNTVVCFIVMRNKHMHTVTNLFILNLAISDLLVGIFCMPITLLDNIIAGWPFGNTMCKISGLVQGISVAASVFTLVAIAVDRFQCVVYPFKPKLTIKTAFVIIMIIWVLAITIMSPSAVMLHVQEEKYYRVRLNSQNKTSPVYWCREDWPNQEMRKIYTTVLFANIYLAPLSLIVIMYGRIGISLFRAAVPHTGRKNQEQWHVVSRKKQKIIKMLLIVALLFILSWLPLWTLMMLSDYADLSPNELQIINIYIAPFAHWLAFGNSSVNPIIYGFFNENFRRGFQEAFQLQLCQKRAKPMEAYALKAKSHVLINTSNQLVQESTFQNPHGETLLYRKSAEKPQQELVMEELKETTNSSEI
Sequence of human NPFF2 receptor (Q9Y5X5 whole entry): as the sequence (Q9Y5X5 whole entry Y417A) above, with A417Y counted along it
T1 sequence (Q9GZQ6 whole entry): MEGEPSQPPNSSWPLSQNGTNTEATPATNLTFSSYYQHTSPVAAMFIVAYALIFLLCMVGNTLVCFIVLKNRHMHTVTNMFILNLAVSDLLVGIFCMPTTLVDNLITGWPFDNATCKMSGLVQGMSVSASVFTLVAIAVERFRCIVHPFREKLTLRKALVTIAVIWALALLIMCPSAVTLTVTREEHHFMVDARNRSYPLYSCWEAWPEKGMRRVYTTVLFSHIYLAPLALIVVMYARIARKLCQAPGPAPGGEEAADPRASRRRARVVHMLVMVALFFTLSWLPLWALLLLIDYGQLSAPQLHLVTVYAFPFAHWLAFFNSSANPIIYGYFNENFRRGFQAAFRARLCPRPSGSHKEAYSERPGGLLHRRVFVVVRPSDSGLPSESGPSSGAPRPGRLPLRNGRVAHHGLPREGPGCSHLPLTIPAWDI
Sequence of Y^7.33A_hNPFF2R (Q9Y5X5 whole entry Y415A): as the sequence (Q9Y5X5 whole entry Y417A) above, with Y415A, A417Y counted along it
Sequence of D^6.59A_hNPFF2R (Q9Y5X5 whole entry D400A): as the sequence (Q9Y5X5 whole entry Y417A) above, with D400A, A417Y counted along it
Sequence of Y^5.38A hNPFF2 receptor (Q9Y5X5 whole entry Y321A): as the sequence (Q9Y5X5 whole entry Y417A) above, with Y321A, A417Y counted along it

Row | Structure (SMILES) | functional behaviour at NPFF1R (hNPFF1R [1]) | x-fold (hNPFF1R [1]) [fold] | cytotoxicity (relative cell viability) (COS-7 cells) | functional behaviour at NPFF2R (human NPFF2 receptor) | x-fold (human NPFF2 receptor) [fold] | EC50 (human NPFF2 receptor) [nM] | x-fold (Y^7.35A_hNPFF2R) [fold] | x-fold (Y^5.38A hNPFF2 receptor) [fold] | IP accumulation at NPFF1R (hNPFF1R [1]) | Schild plot slope (hNPFF1R [2]) | antinociceptive effect on mechanical allodynia [3] | x-fold (D^6.59A_hNPFF2R) [fold] | x-fold (Y^7.33A_hNPFF2R) [fold] | effect on stimulation of [^35S]GTPγS binding (hNPFF2R; hNPFF2R membranes, up to 100 μM) | right-shift of concentration-effect curves of NPFF (hNPFF2R; in the presence of high concentrations of RF9) | activity in cAMP accumulation assay (hNPFF1R [4])
1 | N=C(N)N/N=C/c1ccc(Br)c(Br)c1 [AC-093] | partial agonists | 310 | cytotoxic effect | full agonists | 1291 |  |  |  |  |  |  |  |  |  |  | 
2 | N=C(N)N/N=C/c1ccc(Cl)c(C(F)(F)F)c1 [AC-099] | partial agonists |  |  | full agonists |  |  |  |  |  |  |  |  |  |  |  | 
3 | N=C(N)N/N=C/c1ccc(-c2ccc(Br)cc2C(F)(F)F)o1 [AC-216] | full agonist | 3308 | cytotoxic effect | full agonists | 977 | 1160 ± 638 | 738 |  |  |  |  |  |  |  |  | 
4 | N=C(N)N/N=C/C12CC3CC(CC(C3)C1)C2 [AC-970] | competitive antagonism |  | cytotoxic effect | full agonists | 175 |  | 177 | 1440 | no IP accumulation | 1.04 ± 0.19 | reversing established mechanical allodynia | 5211 | 4901 |  |  | 
5 | NC(N)=NCCC[C@@H](NC(=O)C(c1ccccc1)c1ccccc1)C(=O)NCc1ccc(O)cc1 [BIBP3226, (R)-N(2)-(diphenylacetyl)-N-[(4-hydroxyphenyl)-methyl]-argininamide, reference compound] | competitive antagonist |  |  | partial agonist | 137 |  | 66 |  | no IP accumulation | 0.89 ± 0.05 |  |  |  |  |  | 
6 | N=C(N)NCCC[C@H](NC(=O)C12CC3CC(CC(C3)C1)C2)C(=O)N[C@@H](Cc1ccccc1)C(N)=O [RF9, 1-Adamantanecarbonyl-RF-NH2, reference compound] | agonistic activity | 41 |  | agonistic activity | 222 |  | 277 |  |  |  |  |  |  | no effect | ~ 160 fold | inactive
